Laboratory results taken from ChEMBL document CHEMBL5126619, “An Unexpected Deuterium-Induced Metabolic Switch in Doxophylline” (ACS Med Chem Lett, 2022).
The source made the active and inactive calls. The calls are words filed in the database; no cut-off is given here.

Key:
[1] = tested on: Mus musculus; test: Antifibrotic activity against Pseudomonas aeruginosa-induced pulmonary fibrosis C57BL/6 mouse model assessed as reduction in MPO level at 80 mg/kg, os qd […] and measured after 7 days by spectrophotometric analysis; format: functional, organism-based; settings: time 7.0 day, tested as the 2H-labelled form
In short: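 Pseudomonas bead model, 80 mg/kg oral daily for 7 days from 1 h post-instillation. Lungs homogenized in 0.5% HTAB/10 mM potassium phosphate pH 7 and spun 20,000×g, 30 min, 4 °C. Supernatant reacted with 0.1 mM H2O2 and 1.6 mM tetramethylbenzidine, A650 read. Unit = 1 µmol H2O2 degraded/min at 37 °C; per g wet tissue.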

[2] = tested on: Mus musculus; test: (§1) Antifibrotic activity against Pseudomonas aeruginosa-induced pulmonary fibrosis C57BL/6 mouse model assessed as reduction in accumulation of immune cells bronchoalveolar lavage at 80 mg/kg, os qd pretreated with compound for 1 hr followed by Pseudomonas aeruginosa instillation and measured after 7 days by trypan blue staining based hemocytometer analysis; format: functional, organism-based; settings: time 7.0 day
In short: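 Day 7 after trans-tracheal Pseudomonas bead instillation, with oral 80 mg/kg daily dosing. Trachea cannulated, lungs washed once with 0.5 mL Dulbecco's PBS. Fluid spun, then total pelleted cells counted with trypan blue on a hemocytometer.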

[3] = tested on: Mus musculus; test: Antifibrotic activity against BLM-induced lung injury C57BL/6 mouse model assessed as reduction in collagen thickness at 80 mg/kg, po qd pretreated with compound for 1 hr followed by BLM treatment and measured on day 21 by picrosirius red staining method; format: functional, organism-based; settings: time 21.0 day
In short: (§2)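 BLM model: pharyngeal aspiration 0.02U/50µl; oral daily dosing in saline from 1 h pre-BLM; day 21 sacrifice. Lungs fixed 48 h in 10% buffered formalin at room temperature, paraffin-embedded, 4 µm sections. Stains: H&E for infiltrate, Masson's trichrome or Picrosirius Red for stromal fibres.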

[4] = tested on: Mus musculus; test: Antifibrotic activity against BLM-induced lung injury C57BL/6 mouse model assessed as reduction in lung wet/dry ratio by measuring liquid accumulation at 80 mg/kg, po qd pretreated with compound for 1 hr followed by BLM treatment and measured on day 21; format: functional, organism-based; settings: time 21.0 day
In short: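 At day 21 after BLM aspiration (compound given orally daily from 1 h pre-BLM), lungs harvested free of extraneous tissue and weighed wet. Dried 72 h at 100°C and reweighed. Water content = wet minus dry weight.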

[5] = tested on: Mus musculus; test: as §1, with “inflammatory interstitial infiltrate” for “accumulation of immune cells bronchoalveolar lavage”, “H and E” for “trypan blue”, “histological” for “hemocytometer”; format: functional, organism-based; settings: time 7.0 day
In short: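 Pseudomonas bead lung model, day 7, with oral 80 mg/kg daily treatment. Biopsies fixed in 10% formaldehyde in PBS at room temperature and stained with H&E. Five random fields per sample at ×100 scored for severity by a blinded observer.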

[6] = tested on: Mus musculus; test: Antifibrotic activity against BLM-induced lung injury C57BL/6 mouse model assessed as reduction in accumulation of immune cells bronchoalveolar lavage at 80 mg/kg, po qd pretreated with compound for 1 hr followed by BLM treatment and measured on day 21 by trypan blue staining based hemocytometer analysis; format: functional, organism-based
In short: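 BLM model with aspiration, oral daily dosing in saline from 1 h pre-challenge, and day-21 endpoint. Lavage via tracheal cannula with 1 mL aliquots of ice-cold Ca/Mg-free phosphate medium, pH 7.4. Cells pelleted at 500×g, 5 min, 4 °C, then washed and resuspended. Counted by trypan blue exclusion on a hemocytometer.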

[7] = tested on: Mus musculus; test: (§3) Antifibrotic activity against Pseudomonas aeruginosa-induced pulmonary fibrosis C57BL/6 mouse model assessed as effect on collagen deposition at 80 mg/kg, os qd pretreated with compound for 1 hr followed by Pseudomonas aeruginosa instillation and measured after 7 days by Masson trichrome staining based analysis; format: functional, organism-based; settings: time 7.0 day, tested as the 2H-labelled form
[8] = tested on: Mus musculus; test: Antifibrotic activity against Pseudomonas aeruginosa-induced pulmonary fibrosis C57BL/6 mouse model assessed as effect on nitrotyrosine expression at 80 mg/kg, os qd […] and measured after 7 days by immunohistochemistry analysis; format: functional, organism-based; settings: time 7.0 day, tested as the 2H-labelled form
In short: (§4)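 Mucoid P. aeruginosa NH57388A in agar beads, ~1×10^6 CFU per mouse, given trans-tracheally under isoflurane. Compound 80 mg/kg orally daily from 1 h post-instillation for 7 days, n=10. Lung sections 8 µm from formaldehyde-fixed paraffin blocks. Anti-nitrotyrosine or anti-PAR 1:500 overnight, avidin-biotin peroxidase detection. Densitometry of positive pixels; mean ± S.E.M.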

[9] = tested on: Mus musculus; test: as §3, with “decrease in lung inflammation” for “effect on collagen deposition”, “immunohistochemistry” for “Masson trichrome staining based”; format: functional, organism-based; settings: time 7.0 day
[10] = tested on: Mus musculus; test: Inhibition of Pseudomonas aeruginosa-induced apoptosis in C57BL/6 mouse at 80 mg/kg, os qd pretreated with compound for 1 hr followed by Pseudomonas aeruginosa instillation and measured after 7 days by TUNEL assay; format: functional, organism-based; settings: time 7.0 day, tested as the 2H-labelled form
In short: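 Lung sections from the day-7 Pseudomonas model (oral 80 mg/kg daily) treated with 15 µg/ml proteinase K for 15 min at RT, then 3% H2O2 for 5 min. TdT with biotinylated dUTP applied, 37 °C 90 min. HRP-conjugated antibody 30 min, then DAB. TUNEL-positive cells quantified.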

[11] = tested on: Mus musculus; test: Antifibrotic activity against BLM-induced lung injury C57BL/6 mouse model assessed as decrease in inflammatory interstitial infiltrate at 80 mg/kg, po qd pretreated with compound for 1 hr followed by BLM treatment and measured on day 21 by H and E staining based histological analysis; format: functional, organism-based; settings: time 21.0 day; in short: as §2
[12] = tested on: Mus musculus; test: Antifibrotic activity against BLM-induced lung injury C57BL/6 mouse model assessed as reduction in collagen thickness at 80 mg/kg, po qd pretreated with compound for 1 hr followed by BLM treatment and measured on day 21 by Masson trichrome staining based analysis; format: functional, organism-based; settings: time 21.0 day; in short: as §2
[13] = tested on: Mus musculus; test: Antifibrotic activity against BLM-induced lung injury C57BL/6 mouse model assessed as decrease in MPO level at 80 mg/kg, po qd pretreated with compound for 1 hr followed by BLM treatment and measured on day 21 by colorimetric assay; format: functional, organism-based; settings: time 21.0 day
In short: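 BLM 0.02U/50µl given by pharyngeal aspiration under isoflurane. Compound in 0.9% NaCl, or saline vehicle, by gavage 1 h before BLM, then daily. Mice killed day 21. Lung MPO measured with a colorimetric kit per the manufacturer. Unit = enzyme degrading 1 μM peroxide/min at 37°C, expressed as U/mg wet tissue.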

[14] = tested on: Mus musculus; test: Antifibrotic activity against Pseudomonas aeruginosa-induced pulmonary fibrosis C57BL/6 mouse model assessed as effect on poly(ADP-ribose) polymerase level at 80 mg/kg, os qd […] and measured after 7 days by immunohistochemistry analysis; format: functional, organism-based; settings: time 7.0 day, tested as the 2H-labelled form; in short: as §4
[15] = Drug metabolism in mouse plasma assessed as dm-doxophylline formation measured upto 4 hrs; format: ADME, cell-free
In short: (§5)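 Plasma from mice dosed 20 mg/Kg i.v. or 80 mg/Kg by oral gavage, sampled sublingually under isoflurane pre-dose to 24 h (n=3), K3EDTA. Caffeine internal standard, trichloroacetic acid precipitation. Kinetex C18 UHPLC-MS, positive full-scan/PRM. Metabolites quantified against calibration curves.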

[16] = Drug metabolism in mouse plasma assessed as Theophylline formation measured upto 4 hrs; format: ADME, cell-free; in short: as §5
[17] = Drug metabolism in mouse plasma assessed as Etophylline formation measured upto 4 hrs; format: ADME, cell-free; in short: as §5
[18] = Drug metabolism in mouse plasma assessed as 7-((1,3-dioxol-2-yl)methyl)-1,3-dimethyl-1H-purine-2,6(3H,7H)-dione formation measured upto 6 hrs; format: ADME, cell-free
[19] = Drug metabolism in mouse plasma assessed as 7-theophylline acetic acid formation by measuring fold increase measured at 30 mins; format: ADME, cell-free; settings: 0.5 h; in short: as §5

For `Cn1c(=O)c2c(ncn2CC2OCCO2)n(C)c1=O`, the Activity [1] was “Active”, the Activity [2] was “Active” and the Activity ([2]; tested as the 2H-labelled form) was “Active”. The Activity [3] was “Active”, the Activity ([3]; tested as the 2H-labelled form) was “Active” and the Activity [4] was “Active”. The Activity ([4]; tested as the 2H-labelled form) was “Active”, the Activity [5] was “Active” and the Activity ([5]; tested as the 2H-labelled form) was “Active”. For the same compound, the Activity [6] was “Active”, the Activity ([6]; tested as the 2H-labelled form) was “Active” and the Activity [7] was “Active”. The Activity [8] was “Active”, the Activity [9] was “Active” and the Activity ([9]; tested as the 2H-labelled form) was “Active”. The inhibition [10] was “Active”, the Activity [11] was “Active” and the Activity ([11]; tested as the 2H-labelled form) was “Active”. The Activity [12] was “Active”, the Activity ([12]; tested as the 2H-labelled form) was “Active” and the Activity [13] was “Active”. For the same compound, the Activity ([13]; tested as the 2H-labelled form) was “Active” and the Activity [14] was “Active”.
For `[2H]C1([2H])OC(Cn2cnc3c2c(=O)n(C)c(=O)n3C)OC1([2H])[2H]`, the Drug metabolism [15] was “Metabolite_Detected”, the Drug metabolism [16] was “Metabolite_Detected” and the Drug metabolism [17] was “Metabolite_Notdetected”. For the same compound, the Drug metabolism [18] was “Metabolite_Notdetected” and the “fold change (FC)” value [19] was 3.
